Measurements: ChEMBL document CHEMBL4390698, “Targeted delivery of atorvastatin via asialoglycoprotein receptor (ASGPR)” (Bioorg Med Chem, 2019)
The source made the active and inactive calls. The calls are words filed in the database; no cut-off is given here.

Assays:
[1] = target: T1, 3-hydroxy-3-methylglutaryl-coenzyme A reductase (Homo sapiens) (UniProt P04035); assay: Inhibition of HMG CoA reductase (unknown origin) in pH 4.5 PBS in presence of NADPH incubated for 10 mins
T1 sequence (whole entry): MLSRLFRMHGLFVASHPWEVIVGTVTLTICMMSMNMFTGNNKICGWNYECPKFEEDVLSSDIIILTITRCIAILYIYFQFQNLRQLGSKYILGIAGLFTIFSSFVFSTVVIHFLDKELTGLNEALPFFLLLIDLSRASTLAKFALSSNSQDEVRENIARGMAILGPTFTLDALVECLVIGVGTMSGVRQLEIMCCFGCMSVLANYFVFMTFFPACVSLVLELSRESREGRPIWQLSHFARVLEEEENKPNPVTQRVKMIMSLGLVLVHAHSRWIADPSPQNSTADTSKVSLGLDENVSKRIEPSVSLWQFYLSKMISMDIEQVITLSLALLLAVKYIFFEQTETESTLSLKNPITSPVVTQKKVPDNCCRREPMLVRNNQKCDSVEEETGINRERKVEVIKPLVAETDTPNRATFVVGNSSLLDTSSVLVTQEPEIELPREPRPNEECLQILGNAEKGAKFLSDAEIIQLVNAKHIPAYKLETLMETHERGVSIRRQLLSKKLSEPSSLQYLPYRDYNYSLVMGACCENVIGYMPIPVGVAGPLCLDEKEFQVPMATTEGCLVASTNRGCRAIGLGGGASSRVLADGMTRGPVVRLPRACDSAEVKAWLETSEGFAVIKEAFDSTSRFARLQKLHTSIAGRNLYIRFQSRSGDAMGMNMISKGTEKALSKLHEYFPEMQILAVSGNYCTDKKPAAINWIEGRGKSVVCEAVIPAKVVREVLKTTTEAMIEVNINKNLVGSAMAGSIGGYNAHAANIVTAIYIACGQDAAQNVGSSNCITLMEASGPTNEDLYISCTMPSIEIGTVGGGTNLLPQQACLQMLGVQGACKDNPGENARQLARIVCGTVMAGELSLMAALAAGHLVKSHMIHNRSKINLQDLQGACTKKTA
Summary of the method: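 Commercial HMG-CoA reductase kit, run on conjugates first hydrolysed as in the esterase procedure (pH 7.40 esterase, or pH 4.50 then pH 7.40 esterase). Absorbance at 340 nm was read kinetically for 10 min. Activity was computed from ΔA340/min (sample minus blank) using NADPH ε 6.22 mM⁻¹cm⁻¹ ×2, 0.6 mg/mL enzyme, 12×10^-3 mL enzyme, 0.2 mL total volume and 0.55 cm path.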

[2] = target: T1, 3-hydroxy-3-methylglutaryl-coenzyme A reductase (Homo sapiens); assay: Inhibition of HMG CoA reductase in human Hep3G cells assessed as increase in LDL receptor expression at 25 uM incubated for 48 hrs by immunofluorescence method; format: cell-based; settings: in the assay text read “Hep3B” for “Hep3G”
Summary of the method: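 Hep3B cells seeded 2×10^5 cells/cm2 and treated 24 h later at 25 μM final (from 10 mM stocks) for 48 h. Harvested cells were stained with anti-LDL receptor primary (1/100, 30 min RT), then goat anti-mouse IgG (1/2000, 30 min RT, dark), and analysed by flow cytometry. Triplicate; two-tailed t test.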

[3] = Drug metabolism assessed as esterase (unknown origin)-mediated atorvastatin release in pH 7.4 PBS buffer incubated for 3 to 24 hrs by mass spectrometry; format: ADME; settings: human
Summary of the method: (§1)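 Porcine liver esterase hydrolysis; DMSO stocks 3.5 mM. pH 7.40 route: stock diluted into PBS pH 7.40 containing 0.5 mg/mL esterase, 37 °C, sampled at 0 h, 3 h and 24 h. pH 4.50 route: PBS pH 4.50 at 37 °C for 24 h, pH raised to 7.40 with NaOH, PBS pH 7.40 containing 1.0 mg/mL esterase added, 37 °C one day. Reactions quenched with DCM; DCM layer analysed by mass spectrometry.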

[4] = target: T1, 3-hydroxy-3-methylglutaryl-coenzyme A reductase (Homo sapiens); assay: Inhibition of HMG CoA reductase (unknown origin) using hydrolyzed product of compound in presence of NADPH incubated for 24 hrs in pH 4.5 PBS followed by incubation in pH 7.4 for 24 hrs in presence of esterase
[5] = Drug uptake in human Hep3B cells assessed as ASGPR-mediated cellular uptake at 90 uM incubated for 3 hrs in presence of 90 mM GalNac by UV spectrum and mass spectroscopic method relative to atorvastatin; format: ADME, cell-based
Summary of the method: (§2)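 Hep3B cells in EMEM/10% FBS, 37 °C, 5% CO2, seeded 1×10^4 cells/cm2. After 24 h, compound was added from 18 mM stocks to a final 90 μM, with or without 90 mM GalNac co-added, for 3 h. Cells were rinsed, trypsinised and pelleted, then extracted with methanol/DCM. Supernatant was read by UV and mass spectra, and amounts were taken from standard curves.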

[6] = Drug metabolism assessed as esterase (unknown origin)-mediated atorvastatin release in pH 4.5 PBS buffer incubated for 3 to 24 hrs by mass spectrometry; format: ADME; settings: human; summary of the method: as §1
[7] = Drug uptake in human Hep3B cells assessed as ASGPR-mediated cellular uptake at 90 uM incubated for 3 hrs by UV spectrum and mass spectroscopic method relative to atorvastatin; format: ADME, cell-based; summary of the method: as §2

CC(C)c1c(C(=O)Nc2ccccc2)c(-c2ccccc2)c(-c2ccc(F)cc2)n1CC[C@@H](O)C[C@@H](O)CC(=O)O
inhibition [1]: Active
inhibition [2]: Active

CC(=O)N[C@H]1[C@H](OCCn2cc(COC(=O)C[C@H]3C[C@@H](CCn4c(-c5ccc(F)cc5)c(-c5ccccc5)c(C(=O)Nc5ccccc5)c4C(C)C)OC(C)(C)O3)nn2)O[C@H](CO)[C@H](O)[C@@H]1O
Drug metabolism [3]: Metabolite_Notdetected
inhibition [4]: inactive
Drug uptake [5]: Not Active
inhibition [1]: inactive
inhibition [2]: Active
Drug metabolism [6]: Metabolite_Detected
fold change (FC) [7]: 5.1

CC(=O)N[C@H]1[C@H](OCCn2cc(COC(=O)C[C@H](O)C[C@H](O)CCn3c(-c4ccc(F)cc4)c(-c4ccccc4)c(C(=O)Nc4ccccc4)c3C(C)C)nn2)O[C@H](CO)[C@H](O)[C@@H]1O
Drug metabolism [3]: Metabolite_Detected
inhibition [4]: inactive
Drug uptake [5]: Not Active
inhibition [1]: inactive
inhibition [2]: Active
fold change (FC) [7]: 1.4
